Measured values as given in paper PMC2775413 (Bioorganic & medicinal chemistry, 2009).

Columns and labels:
[1] = Metabolism of prodrugs in fresh mouse plasma with NADPH regenerating system; type: in vitro ADME; settings: 37 °C; for Metabolism in fresh mouse plasma (prodrug remaining by HPLC): NADPH regenerating system, over 80 minutes
[2] = Metabolism in fresh mouse brain homogenate with NADPH; type: in vitro ADME; settings: PBS pH 7.4, 37 °C, NADPH in excess
Outline: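 Three fresh mouse brains were homogenized in PBS pH 7.4 (1 mL per brain) with NADPH regenerating buffers A and B, then pooled. Test compound was added from a 200 μM stock and incubated at 37 °C for 0, 10, 20 and 40 min. Reactions were stopped by heating to 95 °C for 1 min. HPLC with UV at 310 or 260 nm depending on compound; analyte/internal standard peak-area ratio normalized to t = 0.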

[3] = Anaerobic microsome assay for azide metabolism; type: in vitro ADME, rat
Outline: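 Rat liver microsomes, NADPH regenerating system, test azide added from a 100 μM stock. PBS was deoxygenated by N2 bubbling for 15 min. Vials were sealed with septa, the headspace N2-purged and kept under an N2 balloon, and equilibrated at 37 °C. Microsomes were injected through the septum and incubated 0, 10, 20, 40 min. Acetonitrile quench, protein precipitation at 0 °C, supernatant dried, reconstituted in 2% formic acid, HPLC; peak area normalized to t = 0.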

[4] = Mouse brain uptake study after i.p. injection; type: in vivo; settings: for Brain AUC over the 20-minute experiment compared with 5: i.p., 5 at 3.7 mg/kg
Standard microsome assay = type: in vitro ADME, rat; settings: 37 °C

Compound: 1-((S)-1-{2-[2-aminoethyl]phenylamino}-5-nitroguanidinopentan-2-ylcarbamoyloxy)ethyl pivalate [Compound 3]
- Conversion of prodrug to parent compound (4) in mouse plasma ([1]; HPLC peak of 4 over time): converted to the parent compound
- Metabolism in fresh mouse plasma (prodrug remaining by HPLC) [1]: rapid
- Metabolism in mouse brain homogenate (compound amount over time) [2]: decreased over the course of the experiment

Compound: Cc1cc(N)nc(C[C@@H]2CNC[C@@H]2OCCN=[N+]=[N-])c1 (racemic) [Compound 1, 6-((4-(2-Azidoethoxy)pyrrolidin-3-yl)methyl)-4-methyl-pyridin-2-amine]
- Metabolism in fresh mouse plasma (prodrug remaining by HPLC) [1]: No significant metabolism
- Metabolism in mouse brain homogenate (compound amount over time) [2]: did not decrease
- Formation of amine from azide (mass spectral analysis of reaction mixtures) ([3]; anaerobic microsome incubation): no peak corresponding to the amine

Compound: CC(=O)N(CCO[C@H]1CNC[C@H]1Cc1cc(C)cc(N)n1)CCc1cccc(F)c1 (racemic) [Compound 6, N-(2-(4-((6-Amino-4-methylpyridin-2-yl)-methyl)pyrrolidin-3-yloxy)ethyl)-N-(3-fluoro-phenethyl)acetamide]
- Time of peak brain concentration ([4]; mouse, i.p. 4.1 mg/kg, 20-minute experiment): 5 min
- Brain AUC over the 20-minute experiment compared with 5 ([4]; mouse): roughly the same

Compound: COC(=O)N(CCO[C@H]1CNC[C@H]1Cc1cc(C)cc(N)n1)CCc1cccc(F)c1 (racemic) [Compound 7, Methyl 2-(4-((6-amino-4-methylpyridin-2-yl)-methyl)pyrrolidin-3-yloxy)ethyl(3-fluoro-phenethyl)carbamate]
- Tmax ([4]; mouse, plasma, ip, 4.3 mg/kg): 5 min

Compound: Cc1cc(N)nc(C[C@@H]2CNC[C@@H]2OCCNCCc2cccc(F)c2)c1 [Compound 5]
- Amount of compound lost with rat liver microsomes (Standard microsome assay; over 30 minutes, in presence and absence of NADPH): approximately 20%
- Toxicity in mice ([4]; i.p. injection at 3.7 mg/kg): no toxicity was observed

Compound: Cc1cc(N)nc(C[C@@H]2CNC[C@@H]2OCCN(CCc2cccc(F)c2)C(=O)OCc2ccccc2)c1 [Compound 8, Benzyl 2-(4-((6-amino-4-methylpyridin-2-yl)-methyl)pyrrolidin-3-yloxy)ethyl(3-fluoro-phenethyl)carbamate]
- Peak plasma concentration ([4]; mouse, i.p. 5.1 mg/kg, 20-minute experiment): around 1 μM
- Brain AUC over the 20-minute experiment compared with 5 ([4]; mouse): much lower

Compound: Cc1cc(-c2ccccc2)nnc1NCCN1CCOCC1 [minaprine, reference compound]
- Concentration remaining with microsomes at 20 min (Standard microsome assay; 20 min): not quantifiable
- Metabolism by microsomes under anaerobic conditions ([3]; 37 °C, deoxygenated buffer, nitrogen atmosphere, NADPH): metabolized readily
